# Tests used:
# Acinetobacter baumannii = experiment: Antimicrobial activity against Acinetobacter baumannii ATCC 19606 incubated for 18 hrs by CLSI method; assay type: functional; details: ATCC 19606 = CIP 70.34 = JCM 6841, 18 h
# Method in brief: (§1)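 Screen run by CO-ADD: mid-log cultures in cation-adjusted MHB, 5 × 10^5 CFU/mL, compounds at up to 32 μg/mL in 1:2 serial dilutions (8 steps), final DMSO ≤0.5%, duplicate. 37 °C for 18 h without shaking; OD600 read against media-only and untreated-bacteria references. MIC = lowest concentration giving ≥80% inhibition; colistin standard.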
# Streptococcus pneumoniae = experiment: Antibacterial activity against Streptococcus pneumoniae ATCC 49619 incubated for 24 hrs by CLSI method; assay type: functional; details: ATCC 49619, 24 h
# Method in brief: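 CLSI broth microdilution in MHB with 2.5% lysed horse blood, 5% CO2, 35 °C, 24 h. Compounds from 5 mg/mL DMSO stocks diluted in water plus double-strength broth; final 0.25–128 μg/mL. […] Triplicate; modal MIC read visually as lowest growth-inhibiting concentration.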
# Clostridioides difficile [1] = experiment: Antibacterial activity against Clostridium difficile ATCC 700057 incubated for 48 hrs by CLSI method; assay type: functional; details: ATCC 700057, 48 h
# Method in brief: (§2)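 Broth microdilution per CLSI anaerobe method in pre-reduced (2-4 h) Brucella broth with haemin and vitamin K, 35 °C anaerobically for 48 h. Compounds from 5 mg/mL DMSO stocks, twofold dilutions in water mixed with double-strength broth; final 0.25–128 μg/mL. […] Triplicate; modal MIC read visually as lowest concentration inhibiting growth.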
# Clostridioides difficile [2] = experiment: Antibacterial activity against Clostridium difficile NSW132 RT027 incubated for 48 hrs by CLSI method; assay type: functional; details: NSW132 RT027, 48 h; method in brief: as §2
# Pseudomonas aeruginosa = experiment: Antimicrobial activity against Pseudomonas aeruginosa ATCC 27853 incubated for 18 hrs by CLSI method; assay type: functional; details: ATCC 27853, 18 h; method in brief: as §1
# Staphylococcus aureus [3] = experiment: Antimicrobial activity against Staphylococcus aureus ATCC 43300 incubated for 18 hrs by CLSI method; assay type: functional; details: ATCC 43300, 18 h
# Enterococcus faecalis = experiment: Antibacterial activity against Enterococcus faecalis ATCC 29212 incubated for 24 hrs by CLSI method; assay type: functional; details: ATCC 29212, 24 h
# Escherichia coli = experiment: Antibacterial activity against Escherichia coli ATCC 25922 incubated for 18 hrs by CLSI method; assay type: functional; details: ATCC 25922, 18 h; method in brief: as §1
# Staphylococcus aureus [4] = experiment: Antimicrobial activity against Staphylococcus aureus ATCC 29213 incubated for 24 hrs by CLSI method; assay type: functional; details: ATCC 29213, 24 h
# Method in brief: (§3)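 Broth microdilution per CLSI aerobic guidance in Mueller Hinton broth, ambient air, 35 °C for 24 h. DMSO stocks were diluted in water, then serially diluted with double-strength broth inoculum added, for final 0.25–128 μg/mL. […] MIC was read visually as the lowest concentration inhibiting growth; the modal value of triplicates was recorded.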
# [5] = Cytotoxicity against human HEK293 cells assessed as reduction in cell growth incubated for 20 hrs by resazurin dye-based fluorometric assay
# Method in brief: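 HEK293 cells, 5000 per well in DMEM + 10% FBS, exposed to compounds (top 32 μg/mL, 1:2 serial dilution ×8, ≤0.5% DMSO, duplicate) for 20 h at 37 °C, 5% CO2. Resazurin added (2.3 μg/mL final), 3 h further; fluorescence ex 560/em 590 nm. CC50 from sigmoidal dose-response fit against log concentration; tamoxifen standard.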
# Klebsiella pneumoniae = experiment: Antibacterial activity against Klebsiella pneumoniae 700603 incubated for 18 hrs by CLSI method; assay type: functional; details: Klebsiella pneumoniae, 700603, 18 h; method in brief: as §1
# Staphylococcus aureus [6] = experiment: Antibacterial activity against methicillin-resistant Staphylococcus aureus NCTC 10442 incubated for 24 hrs by CLSI method; assay type: functional; details: NCTC 10442, 24 h; method in brief: as §3
SMILES,MIC (Acinetobacter baumannii) [µg/mL],MIC (Streptococcus pneumoniae) [µg/mL],MIC (Clostridioides difficile [1]) [µg/mL],MIC (Clostridioides difficile [2]) [µg/mL],MIC (Pseudomonas aeruginosa) [µg/mL],MIC (Staphylococcus aureus [3]) [µg/mL],MIC (Enterococcus faecalis) [µg/mL],MIC (Escherichia coli) [µg/mL],MIC (Staphylococcus aureus [4]) [µg/mL],CC50 at 20 h [5] [µg/mL],MIC (Klebsiella pneumoniae) [µg/mL],MIC (Staphylococcus aureus [6]) [µg/mL]
CC(C)CCOc1ccccc1-c1ccccc1OCc1cn(C[C@@H](CCCCN)NC(=O)Cc2ccccc2)nn1.Cl,32,8,32,32,32,16,8,> 32,8,14.2,> 32,8
CC(C)CCOc1ccccc1-c1ccccc1OCc1cn(C[C@@H](CCCNC(=N)N)NC(=O)[C@@H](CCCCN)N=[N+]=[N-])nn1.Cl.Cl,16,8,64,32,32,8,16,16,16,> 32,32,16
CC(C)CCOc1ccc2ccccc2c1-c1c(OCc2cn(C[C@@H](CCCNC(=N)N)NC(=O)CCc3ccccc3)nn2)ccc2ccccc12.Cl,> 32,8,16,16,> 32,4,8,> 32,4,15.9,> 32,4
CC(C)CCOc1ccccc1-c1ccccc1OCc1cn(C[C@@H](CCCNC(=N)N)NC(=O)Cc2ccccc2)nn1.Cl,> 32,16,64,16,> 32,16,16,> 32,16,29,> 32,16
CC(C)CCOc1ccccc1-c1ccccc1OCc1cn(C[C@@H](CCCCN)NC(=O)OCc2ccccc2)nn1.Cl,32,32,8,32,32,16,16,32,16,4.7,> 32,16
CC(C)CCOc1ccccc1-c1ccccc1OCc1cn(C[C@@H](CCCNC(=N)N)NC(=O)[C@@H](CCCCN)n2cc(Cc3ccccc3)nn2)nn1.Cl.Cl,16,4,64,64,16,4,8,8,4,17.8,32,4
CC(C)CCOc1ccc2ccccc2c1-c1c(OCc2cn(C[C@@H](CCCNC(=N)N)NC(=O)OCc3ccccc3)nn2)ccc2ccccc12.Cl,> 32,8,32,32,> 32,4,8,> 32,4,13.8,> 32,4
CC(C)CCOc1ccccc1-c1ccccc1OCc1cn(C[C@@H](CCCNC(=N)N)NC(=O)[C@@H](CCCCN)n2cc(C3CCCCC3)nn2)nn1.Cl.Cl,8,4,32,32,8,4,8,8,4,15.3,32,4
CC(C)CCOc1ccccc1-c1ccccc1OCc1cn(C[C@@H](CCCCN)NC(=O)[C@@H](CCCNC(=N)N)NC(=O)OCC2c3ccccc3-c3ccccc32)nn1.Cl.Cl,> 32,4,32,32,> 32,4,4,> 32,4,> 32,> 32,4
CC(C)CCOc1ccccc1-c1ccccc1OCc1cn(C[C@@H](CCCCN)NC(=O)[C@@H](CCCNC(=N)N)n2cc(CCc3ccccc3)nn2)nn1.Cl.Cl,16,8,8,8,8,2,8,8,4,> 32,16,4
CC(C)CCOc1ccc2ccccc2c1-c1c(OCc2cn(C[C@@H](CCCCN)NC(=O)Cc3ccccc3)nn2)ccc2ccccc12.Cl,> 32,32,16,32,> 32,8,8,> 32,8,8.6,> 32,8
CC(C)CCOc1ccc2ccccc2c1-c1c(OCc2cn(C[C@@H](CCCCN)NC(=O)[C@@H](CCCNC(=N)N)NC(=O)Cc3ccccc3)nn2)ccc2ccccc12.Cl.Cl,32,4,8,16,16,2,4,8,2,12.1,32,4
CC/C(=C(\c1ccccc1)c1ccc(OCCN(C)C)cc1)c1ccccc1 [TAMOXIFEN],–,–,–,–,–,–,–,–,–,13.1,–,–
CC(C)CCOc1ccc2ccccc2c1-c1c(OCc2cn(C[C@@H](CCCCN)NC(=O)[C@@H](CCCNC(=N)N)n3cc(CCc4ccccc4)nn3)nn2)ccc2ccccc12.Cl.Cl,32,4,16,16,32,4,4,> 32,4,> 32,> 32,4
CC(C)CCOc1ccccc1-c1ccccc1OCc1cn(C[C@@H](CCCCN)NC(=O)[C@@H](CCCNC(=N)N)n2cc(Cc3ccccc3)nn2)nn1.Cl.Cl,8,4,16,16,16,4,16,16,8,21.9,16,8
CC(C)CCOc1ccccc1-c1ccccc1OCc1cn(C[C@@H](CCCNC(=N)N)NC(=O)CCc2ccccc2)nn1.Cl,> 32,32,128,16,> 32,16,16,> 32,16,> 32,> 32,16
CC(C)CCOc1ccc2ccccc2c1-c1c(OCc2cn(C[C@@H](CCCCN)NC(=O)[C@@H](CCCNC(=N)N)NC(=O)CCCc3ccccc3)nn2)ccc2ccccc12.Cl.Cl,–,4,8,16,–,–,2,–,2,–,–,4

# From ChEMBL document CHEMBL4390663, “Cationic biaryl 1,2,3-triazolyl peptidomimetic amphiphiles: synthesis, antibacterial evaluation and preliminary mechanism of action studies” (Eur J Med Chem, 2019)
